Compound activity deposited in PubChem BioAssay by Johns Hopkins Ion Channel Center.
RGS4 inh: RGS4 inhibitors, primary screen, cell-based, HEK293 M3R inducible RGS4, calcium flux; Regulator of G-protein signaling 4 (Homo sapiens), P49798; Fluo-4 calcium flux; hits give high values; triggered by carbachol at its EC20; B-score at 10 µM; 0.45% of 310,000 active;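 active means B-score, a plate-corrected calcium signal, over three deviations above library mean, with baseline fluorescence within five deviations of library mean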;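 further: RGS4 expression induced by doxycycline in cells with stable M3 receptor; B-score is computed from the integrated fluorescence ratio over baseline after carbachol; higher B-score means a larger calcium signal and so more RGS4 inhibition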
MrgX1 agonist: agonists of human MrgX1 receptor, primary screen, HEK293 cells, Fluo-4 calcium flux. Fluo-4 calcium fluorescence, agonist mode; hits give high values. B-score at 10 µM. 0.44% of 310,000 active;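 active means calcium response B-score plate-corrected fluorescence ratio at least 3 library SD, with starting fluorescence B-score inside 5 SD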
Target sequence (Q96LB2 whole entry, looked up): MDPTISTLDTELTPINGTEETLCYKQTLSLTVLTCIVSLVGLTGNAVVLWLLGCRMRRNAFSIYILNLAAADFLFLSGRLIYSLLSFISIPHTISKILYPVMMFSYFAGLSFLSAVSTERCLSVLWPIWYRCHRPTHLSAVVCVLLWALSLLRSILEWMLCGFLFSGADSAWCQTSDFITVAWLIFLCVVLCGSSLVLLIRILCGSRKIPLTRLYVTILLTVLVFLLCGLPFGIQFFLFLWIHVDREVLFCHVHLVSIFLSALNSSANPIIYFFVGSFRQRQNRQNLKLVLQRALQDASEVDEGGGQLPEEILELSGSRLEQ
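times = overnight plating, then 30 min 37 °C plus 30 min room-temperature dye loading | assay system = stable human MrgX1 HEK293 cell line | input = fifteen thousand cells per well | signal = kinetic calcium dye fluorescence, Fluo-4 NW | dosing = compound delivered in addition one of three | read-out = B-scored fluorescence response ratio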
MrgX1 antag: antagonists of human MrgX1 receptor, primary screen, HEK293 cells, Fluo-4 calcium flux | Mas-related G-protein coupled receptor member X1 (Homo sapiens), Q96LB2 | BAM8-22 antagonism; hits give low values | B-score at 10 µM | 1.3% of 310,000 active;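 active means calcium-response B-score plate-corrected more than 3 library SD below zero, starting fluorescence within 5 deviations, no agonist response on first addition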;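 further: peak minus trough fluorescence over baseline after final BAM8-22 challenge near maximal dose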
MrgX1 PAM: positive allosteric modulators of MrgX1, primary screen, HEK293 cells, Fluo-4 calcium flux. FDSS; hits give high values. B-score at 10 µM. 0.63% of 310,000 active. AID 588675, 2011;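 active means plate-corrected calcium response at least 3 library SD above typical, normal starting fluorescence, not activating the receptor alone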;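 further: compound read alongside a low EC10 to EC30 dose of BAM8-22 agonist; peak minus trough fluorescence over baseline measured at the second addition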
RGS4 pot: RGS4 potentiators or activators, primary screen, cell-based, HEK293 M3R inducible RGS4, calcium flux; carbachol calcium flux Fluo4; hits give low values; 0.92% of 310,000 active; B-score at 10 µM;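 active means B-score of the integrated calcium signal more than 4 SD below the library mean, with starting fluorescence not abnormally high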;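 further: negative B-score means reduced calcium response which marks RGS4 activation or potentiation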
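Assay system: Inducible-RGS4 HEK293 cells carrying M3 receptor | Schedule: Compound preincubation 20 min at room temperature before agonist | Signal: Kinetic calcium fluorescence imaging with Fluo4-AM dye, 2 µM | Read-out basis: B score from integrated fluorescence ratio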
RGS4 activ val: reduced carbachol calcium response, RGS4-induced M3R cells, confirmation, RGS4 activator project, cell-based, HEK293 M3R/RGS4 inducible, calcium flux, duplicate. carbachol calcium flux Fluo4. inhibition, % at 10 µM. 89% of 1,100 active. shares compounds with RGS4 pot;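 active means inhibition above 3 SD of the buffer control wells, cut at about 41% in these data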;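 further: signal is the integrated peak-minus-minimum Fluo4 fluorescence over baseline ratio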
RGS4 act ctr: activity in cells without induced RGS4 expression | shares compounds with RGS4 pot | HEK293 M3R non-induced RGS4, Fluo4 calcium flux; after carbachol challenge at its EC90 | inhibition, % at 10 µM | 82% of 1,100 active;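 active means inhibition exceeding 3 SD of buffer-only control wells, cut at about 26% in these data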;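 further: percent drop in integrated peak-minus-baseline over baseline Fluo4 ratio after carbachol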
The depositor's hits bear a star; i = inactive; nt = no result given. Rows were chosen to be rich in hits. Some 3.5% of all compounds tested hit in one or more screens of this group.

SMILES	RGS4 inh	MrgX1 agonist	MrgX1 antag	MrgX1 PAM	RGS4 pot	RGS4 activ val	RGS4 act ctr
COc1ccc(CCC(C)N2CCC(Oc3ccc(C(=O)N4CCCC4)cc3)CC2)cc1 (stereo not given)	i	i	i	i	-7.63*	83.5*	43.8*
Cc1ccc(N2C(=O)CSC2c2c(F)cccc2Cl)cc1 (stereo not given)	i	i	i	i	-10.4*	93.0*	91.8*
CCOC(=O)N1CCC(NC2CCCCCCC2)CC1	i	i	i	i	-8.1*	82.0*	0.0
CCCCOc1ccc(C(=O)CCN2CCOCC2)cc1	i	i	i	i	i	nt	nt
CC(=O)c1c(C)[nH]c(C(=O)Nc2nc(-c3ccc(Cl)cc3)cs2)c1C	i	i	i	i	-8.24*	94.0*	91.8*
CC(C)NS(=O)(=O)c1ccc(NC(=O)C(C)Oc2ccc(C(=O)c3ccccc3)cc2)cc1 (stereo not given)	i	i	-8.57*	i	-7.66*	69.5*	74.3*
Cn1c2ccccc2c2cc(/C=N/NC(=O)c3ccc(O)cc3O)ccc21	i	i	i	i	i	nt	nt
Cc1ccc(-n2[nH]c(C)c(CCC#N)c2=O)cc1	i	i	i	i	i	nt	nt
CN(Cc1ccc(F)cc1)C(=O)C(c1ccccc1)c1ccccc1	i	i	i	i	-9.13*	82.5*	83.8*
Oc1ccccc1-c1nc(NC2CCCC2)c2ccccc2n1	i	i	i	i	-7.8*	73.5*	59.3*
O=C(NCCOc1ccc(F)cc1)c1ccccc1SCc1ccccc1	i	i	i	i	-7.71*	92.5*	73.8*
COc1ccc(/C=C/CN2CCCC(CCC(=O)NCc3ccc(F)c(F)c3)C2)cc1 (stereo not given)	i	i	i	i	-7.82*	91.5*	87.3*
COc1ccc(NS(=O)(=O)c2cn(C)cn2)cc1	i	i	i	i	i	nt	nt
N#C/C(C(=O)NCc1ccccc1)=C1/N=C(NC(=O)c2ccco2)c2ccccc21	i	i	i	i	i	nt	nt
Cc1ccc(C(C)C)c(OCCCNCc2cccnc2)c1	i	i	i	i	-8.7*	91.5*	59.8*
COc1ccc(CNc2nc(-c3ccccc3)nn2C(=O)c2ccc([N+](=O)[O-])cc2)cc1	i	i	i	i	i	nt	nt
COCCn1c(SCC(=O)N2CCCCCC2)nnc1-c1ccco1	i	i	i	i	i	nt	nt
CCCc1ccc(-c2cc(C(=O)N3CCN(c4ccccn4)CC3)c3ccccc3n2)cc1	i	i	i	i	-11.6*	52.0*	0.0
COc1ccc(NC(=O)CC2C(=O)N(c3ccc(F)cc3)C(=S)N2NC(=O)c2ccc(Cl)cc2)cc1 (stereo not given)	i	i	i	i	-11.2*	0.0	0.0
COc1ccc(NCc2ccsc2)cc1	i	i	i	i	i	nt	nt
COc1ccc(-c2csc3ncnc(N4CCN(c5ccccc5OC)CC4)c23)cc1	i	i	i	i	-8.6*	86.0*	48.8*
CCCCN(C)C(=O)c1cc2c(Cl)nc3ccccc3c2s1	i	i	i	i	-8.72*	59.0*	44.8*
COc1cc(C(=O)Oc2cccc(Nc3ncnc4ccccc34)c2)cc(OC)c1OC	i	i	i	i	-11.8*	92.0*	80.3*
O=C(CCC1CCN(C(=O)c2ccco2)CC1)NCc1ccc(F)cc1	i	i	i	i	i	nt	nt
CN1CCC(Oc2ccc(Sc3ccccc3)cc2)CC1	i	i	i	i	-8.21*	86.0*	41.3*
